Data: ChEMBL document CHEMBL1129496, “3-and 4-substituted 4H-pyrido[4,3-e]-1,2,4-thiadiazine 1,1-dioxides as potassium channel openers: synthesis, pharmacological evaluation, and structure-activity relationships” (1996)
Activity calls are given as the source filed them. The rule behind the calls is not given here.

Tests used:
Type in all cases: functional
[1] = species: Rattus norvegicus; assay: Percentage of residual contractile response at 500 uM from isolated rat aorta
[2] = species: Rattus norvegicus; assay: Residual insulin release from rat pancreatic islets at a concentration of 50 uM
Method in brief: (§1)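 Rat pancreatic islets in groups of 10 were preincubated 30 min at 37 °C in bicarbonate salt medium with 2.8 mM glucose and 0.5% dialyzed albumin, gassed with 95% O2/5% CO2. They were then incubated 90 min at 37 °C with 16.7 mM glucose plus test drug. Insulin was measured by radioimmunoassay against a rat insulin standard and reported as % residual release.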

[3] = species: Rattus norvegicus; assay: Percentage of residual contractile response in isolated rat aorta; +++ indicates that a maximal vasorelaxant activity was observed at 500 uM
[4] = species: Rattus norvegicus; assay: Effective dose to give 50% relaxation of the KCl induced contraction
Method in brief: (§2)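 Endothelium-denuded transverse aortic rings (3-4 mm) from fed Wistar rats (250-300 g), held at 36 ± 1 °C under 95% O2/5% CO2. After 60 min equilibration they were contracted with 30 mM KCl. At the plateau (1-2 g), drug was added cumulatively until maximal relaxation or 1 mM. Isometric tension was recorded. ED50 was read graphically from each curve. Mean ± sem of 3-12 experiments.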

[5] = species: Rattus norvegicus; assay: Percentage residual insulin release by the compound at 1 uM from rat pancreatic islets; method in brief: as §1
[6] = species: Rattus norvegicus; assay: Percentage residual insulin release by the compound at 10 uM from rat pancreatic islets; method in brief: as §1
[7] = species: Rattus norvegicus; assay: Effective dose concentration by the compound to give 50% relaxation of KCl induced concentration; method in brief: as §2
[8] = species: Rattus norvegicus; assay: Effective dose to give 50% relaxation of KCl induced concentration; method in brief: as §2
[9] = species: Rattus norvegicus; assay: Percentage residual insulin release by the compound at 1(uM from rat pancreatic islets; details: in the assay text read “10(uM” for “1(uM”; method in brief: as §1

| SMILES | Residual contractile activity [1] [%] | Residual insulin secretion [2] [%] | Residual contractile activity [3] | other results |
| --- | --- | --- | --- | --- |
| O=S1(=O)N=C(NN2CCOCC2)Nc2ccncc21 | 93 | 98.8 | – | – |
| CCCNC1=NS(=O)(=O)c2cnccc2N1 | 88 | – | – | – |
| CN1CCN(C2=NS(=O)(=O)c3cnccc3N2)CC1 | – | 90.6 | maximal vasorelaxant activity was observed at 500 uM | ED50 [4]: 125 µM |
| CCC(C)NC1=NS(=O)(=O)c2cc(Cl)ccc2N1 (stereo not given) | – | 5.5 | maximal vasorelaxant activity was observed at 500 uM | Residual insulin secretion [5]: 85.4%; Residual insulin secretion [6]: 19.9%; ED50 [4]: 25 µM |
| CCCCNC1=NS(=O)(=O)c2cnccc2N1 | 74 | – | – | Residual insulin secretion [6]: 82% |
| O=S1(=O)N=C(C(F)(F)F)Nc2ccncc21 | 96 | 90.4 | – | – |
| O=S1(=O)N=C(C2CCCC2)Nc2ccncc21 | – | 99.3 | maximal vasorelaxant activity was observed at 500 uM | ED50 [7]: 257 µM |
| CC1=NS(=O)(=O)c2cnccc2N1C(C)C | 86 | 68.1 | – | – |
| NC1=NS(=O)(=O)c2cnccc2N1 | 77 | – | – | – |
| CCC1=NS(=O)(=O)c2cnccc2N1 | 74 | 90.2 | – | – |
| CC1=NS(=O)(=O)c2cnccc2N1C1CCCCCCC1 | – | 90.6 | maximal vasorelaxant activity was observed at 500 uM | ED50 [8]: 248 µM |
| CC(C)(C)C1=NS(=O)(=O)c2cnccc2N1 | – | 81.1 | maximal vasorelaxant activity was observed at 500 uM | ED50 [7]: 258 µM |
| CC(NC1=NS(=O)(=O)c2cc(Cl)ccc2N1)C(C)(C)C (stereo not given) | – | 9.3 | maximal vasorelaxant activity was observed at 500 uM | Residual insulin secretion [5]: 87.7%; Residual insulin secretion [6]: 46.9%; ED50 [4]: 10 µM |
| CC(C)C(C)NC1=NS(=O)(=O)c2cc(Cl)ccc2N1 (stereo not given) | – | 11 | maximal vasorelaxant activity was observed at 500 uM | ED50 [4]: 32 µM |
| CC(C)CNC1=NS(=O)(=O)c2cnccc2N1 | – | – | maximal vasorelaxant activity was observed at 500 uM | ED50 [4]: 205 µM |
| O=S1(=O)N=C(NC2CCCCC2)Nc2ccncc21 | 40 | – | – | – |
| CC(C)C(C)NC1=NS(=O)(=O)c2cnccc2N1C (stereo not given) | 69 | 95.4 | – | – |
| CC1=NS(=O)(=O)c2cnccc2N1N1C2CCCC1CC2 | 53 | 71.9 | – | – |
| CC1=NS(=O)(=O)c2cnccc2N1C1CCCCC1 | 52 | 87.9 | – | – |

| SMILES | Residual contractile activity [1] [%] | Residual insulin secretion [2] [%] | Residual contractile activity [3] | other results |
| --- | --- | --- | --- | --- |
| CC(C)NC1=NS(=O)(=O)c2cnccc2N1C | 84 | 79.4 | – | – |
| CCCCN(C)C1=NS(=O)(=O)c2cnccc2N1 | 47 | 76.1 | – | – |
| O=S1(=O)N=CNc2ccncc21 | 94 | 99.5 | – | – |
| CCNC1=NS(=O)(=O)c2cnccc2N1 | 87 | 59.2 | – | – |
| CCCC1=NS(=O)(=O)c2cnccc2N1 | 77 | 85.1 | – | – |
| CC1=NS(=O)(=O)c2cnccc2N1N1CCOCC1 | 89 | 93.5 | – | – |
| CC(NC1=NS(=O)(=O)c2cnccc2N1)C(C)(C)C (stereo not given) | – | 10.3 | maximal vasorelaxant activity was observed at 500 uM | Residual insulin secretion [5]: 70%; Residual insulin secretion [6]: 41%; ED50 [4]: 104 µM |
| CC1=NS(=O)(=O)c2cnccc2N1C | 94 | 109 | – | – |
| CC1=Nc2ccc(Cl)cc2S(=O)(=O)N1 [DIAZOXIDE] | – | – | Active | Residual insulin secretion [6]: 70%; ED50 [4]: 21 µM |
| CCC(C)NC1=NS(=O)(=O)c2cnccc2N1 (stereo not given) | 34 | 9.4 | – | Residual insulin secretion [9]: 49% |
| O=S1(=O)N=C(NC2CCCC2)Nc2ccncc21 | 60 | 31.6 | – | – |
| O=S1(=O)NC(C2CCCC2)=Nc2ccc(Cl)cc21 | – | 14.1 | maximal vasorelaxant activity was observed at 500 uM | ED50 [7]: 2.8 µM |
| CC(C)C1=NS(=O)(=O)c2cnccc2N1 | 71 | 79.7 | – | – |
| CC(NC1=NS(=O)(=O)c2cnccc2N1C)C(C)(C)C (stereo not given) | 74 | 88.5 | – | – |
| CC1=NS(=O)(=O)c2cnccc2N1 | 92 | 100.4 | – | – |
| CC(C)C(C)NC1=NS(=O)(=O)c2cnccc2N1 (stereo not given) | – | 8.6 | Active | ED50 [4]: 302 µM |
| CCC(C)NC1=NS(=O)(=O)c2cnccc2N1C (stereo not given) | 61 | 81 | – | – |
| CC(C)NC1=NS(=O)(=O)c2cnccc2N1 | 89 | 42.6 | – | – |
| CC1=NS(=O)(=O)c2cc(Cl)ccc2N1C | – | 83.9 | – | – |
